From ChEMBL document CHEMBL1914360, “Synthesis and anticancer activity of 5'-chloromethylphosphonates of 3'-azido-3'-deoxythymidine (AZT)” (Bioorg Med Chem, 2011) come the findings set out here.

In one data set the test system is MCF7. The experiment in a line: Cytotoxicity against human MCF7 cells assessed as cell survival after 72 hrs by sulforhodamine B colorimetric assay. In kind it is functional, cell-based. The conditions noted are these: MCF7, 72 h. In a few lines:
(§1)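 SRB protein-stain assay: KB cells grown in RPMI 1640 and MCF-7 in DMEM, each with 10% FBS, 1% L-glutamine and 1% penicillin/streptomycin, at 37 °C. About 10,000 cells per well were left 24 h, then exposed 72 h to six concentrations ([…]), with DMSO ≤0.1%. Cells were TCA-fixed 1 h at 4 °C and stained 30 min at RT. OD was read at 490 nm, survival taken as % of untreated control, and each experiment run three times.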
On the technique in general: The SRB assay estimates cell density from bound dye.

The next data set concerns KB. Kind of data set: Cytotoxicity against human KB cells assessed as cell survival after 72 hrs by sulforhodamine B colorimetric assay. The data set is classed as functional, cell-based. In a few lines:
as §1

The nature of data set [1]: Oral bioavailability in human. The data set is classed as ADME, organism-based. The conditions noted are these: in vivo.
Data set [2] is described as follows: Apparent permeability from apical to basolateral side of the human Caco2 cells at 100 uM after 30 mins by HPLC method. The data set is classed as ADME, cell-based. The settings on record: Caco-2. In a few lines:
(§2)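 Caco-2 monolayers grown on polycarbonate membranes (0.4 µm pores) and used 21 days post-seeding; only monolayers with TEER above 800 Ω·cm² were used. Cells washed and pre-incubated 30 min at 37 °C. Compound at 100 µM in HBSS with 10 mM HEPES, pH 7.4, added to the donor side; shaken at 37 °C. Acceptor sampled every 15 min and analysed by HPLC. Papp reported as mean ± SD, n = 3.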

The nature of data set [3]: Apparent permeability from basolateral to apical side of the human Caco2 cells at 100 uM after 30 mins by HPLC method. The data set is classed as ADME, cell-based. The settings on record: Caco-2. The gist of the method:
as §2
(In general: Caco-2 monolayers are a common model of the intestinal barrier.)

The next data set concerns Caco-2. The experiment in a line: Cytotoxicity against human Caco2 cells at 100 uM. The data set is classed as cell-based. The settings on record: caco-2, 100 µM. The gist of the method:
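Caco-2 monolayers were exposed for 2 h to compound at 100 µM in transport medium (HBSS with 10 mM HEPES, pH 7.4). This served as a pre-check before transport studies. Monolayer integrity was checked by TEER before and after the experiments.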

Molecules are shown by their SMILES. Values after ≈ are worked out from the molar mass of the structure shown.

By IC50 is commonly meant the concentration that gives 50% inhibition. The term bioavailability denotes dose-corrected exposure relative to a reference, in per cent. Lower therefore signals poor availability. What is called Papp A→B is how fast a substance crosses the layer from the apical side. A word on the Papp B→A: it is the apparent permeability from the basolateral to the apical side of a cell layer.

For the molecule `Cc1cn([C@H]2C[C@H](N=[N+]=[N-])[C@@H](COP(=O)(CCl)NCCc3ccccc3)O2)c(=O)[nH]c1=O` (some centres not stated), the IC50 in the data set on MCF7 and in the data set on KB was above 100 µg/mL in each case.
Molecule `Cc1cn([C@H]2C[C@H](N=[N+]=[N-])[C@@H](CO)O2)c(=O)[nH]c1=O` [ZIDOVUDINE] yielded a bioavailability in data set [1] of 63%. For the same molecule, the results for the IC50 with MCF7 and in the data set with KB were 2.6 µg/mL (≈ 9.73 µM) and 3.12 µg/mL (≈ 11.7 µM), respectively. Also, the Papp A→B at 0.5 h, 100 µM in data set [2] came out at 2.85 ×10⁻⁶ cm/s.
For the molecule `CCCNP(=O)(CCl)OC[C@H]1O[C@@H](n2cc(C)c(=O)[nH]c2=O)C[C@@H]1N=[N+]=[N-]` (some centres not stated), the Papp B→A at 0.5 h, 100 µM in data set [3] is 16.1 ×10⁻⁶ cm/s. Further, the half-inhibitory concentration (IC50) in the data set with MCF7 amounted to 3.7 µg/mL (≈ 8.79 µM); in the data set on KB it was 5.8 µg/mL (≈ 13.8 µM). In the data set on Caco-2, the Activity entry is on record as “Non-toxic”. The Papp A→B at 0.5 h, 100 µM in data set [2] amounted to 3.22 ×10⁻⁶ cm/s.
As to `Cc1cn([C@H]2C[C@H](N=[N+]=[N-])[C@@H](COP(=O)(CCl)NCCc3c[nH]c4ccccc34)O2)c(=O)[nH]c1=O` (some centres not stated), the IC50 with MCF7 was above 100 µg/mL; with KB it was 80 µg/mL (≈ 153 µM).
As for `CCN(CC)P(=O)(CCl)OC[C@H]1O[C@@H](n2cc(C)c(=O)[nH]c2=O)C[C@@H]1N=[N+]=[N-]` (some centres not stated), the concentration for half-maximal inhibition (IC50) is 67 µg/mL (≈ 154 µM) in the data set on MCF7 and 85 µg/mL (≈ 195 µM) in the data set with KB.
For `C=CCNP(=O)(CCl)OC[C@H]1O[C@@H](n2cc(C)c(=O)[nH]c2=O)C[C@@H]1N=[N+]=[N-]` (some centres not stated) the same measures were 34 µg/mL (≈ 81.2 µM) and 47 µg/mL (≈ 112 µM).
On the same counts, the results for `CCCCNP(=O)(CCl)OC[C@H]1O[C@@H](n2cc(C)c(=O)[nH]c2=O)C[C@@H]1N=[N+]=[N-]` (some centres not stated) are 82 µg/mL (≈ 189 µM) and 77 µg/mL (≈ 177 µM).
With `CNP(=O)(CCl)OC[C@H]1O[C@@H](n2cc(C)c(=O)[nH]c2=O)C[C@@H]1N=[N+]=[N-]` (some centres not stated), the IC50 was 63.2 µg/mL (≈ 161 µM) with MCF7 and 52 µg/mL (≈ 132 µM) with KB.
On to `Cc1cn([C@H]2C[C@H](N=[N+]=[N-])[C@@H](COP(=O)(CCl)N(C)C)O2)c(=O)[nH]c1=O` (some centres not stated), for which the IC50 in the data set on MCF7 amounted to 22.8 µg/mL (≈ 56.1 µM); with KB, 65 µg/mL (≈ 160 µM).
As for `Cc1cn([C@H]2C[C@H](N=[N+]=[N-])[C@@H](COP(=O)(CCl)NC(C)C)O2)c(=O)[nH]c1=O` (some centres not stated), the Papp B→A at 0.5 h, 100 µM in data set [3] came to 18 ×10⁻⁶ cm/s. For the same molecule, the values for the IC50 in the data set with MCF7 and in the data set on KB were 12.8 µg/mL (≈ 30.4 µM) and 12.1 µg/mL (≈ 28.8 µM), respectively. Besides, the Activity result in the data set on Caco-2 is “Non-toxic”. In data set [2], the Papp A→B at 0.5 h, 100 µM was 3.36 ×10⁻⁶ cm/s.
For the molecule `Nc1ccn([C@@H]2O[C@H](CO)[C@@H](O)[C@@H]2O)c(=O)n1` [CYTARABINE], the IC50 in the data set with MCF7 turned out to be 0.93 µg/mL (≈ 3.82 µM); in the data set on KB it was 0.99 µg/mL (≈ 4.07 µM).
On the same counts, the results for `CCNP(=O)(CCl)OC[C@H]1O[C@@H](n2cc(C)c(=O)[nH]c2=O)C[C@@H]1N=[N+]=[N-]` (some centres not stated) are above 100 µg/mL and above 100 µg/mL.
